According to ChEMBL document CHEMBL3392981, “Synthesis and pharmacological evaluation of dual acting ligands targeting the adenosine A2A and dopamine D2 receptors for the potential treatment of Parkinson's disease” (J Med Chem, 2015):

Key:
Adenosine receptor A2a = Adenosine receptor A2a (Homo sapiens, UniProt P29274); assay: Inhibition of human adenosine A2A receptor expressed in FlpIn-CHO cells assessed as inhibition of NECA-induced cAMP accumulation incubated for 30 mins by fluorescence assay; assay type: functional, cell-based
D(2) dopamine receptor [1] = molecular target: T1, D(2) dopamine receptor (Homo sapiens, UniProt P14416); assay: Agonist activity at human dopamine D2L receptor expressed in CHO cell membranes incubated for 1 hr by [35S]GTPgammaS binding assay; assay type: functional; conditions: for pEC50: cho
D(2) dopamine receptor [2] = molecular target: T1, D(2) dopamine receptor; assay: Agonist activity at human dopamine D2L receptor expressed in CHO cell membranes incubated for 1 hr by [35S]GTPgammaS binding assay relative to 100 uM quinelorane; assay type: functional
[3] = Fraction unbound in Wistar Han rat blood at 5 uM incubated for 4 hrs by dialysis and LC-MS/MS method; assay type: ADME, tissue-based
Summary of the method: (§1)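 Blood and brain tissue were taken from Wistar Han rat and tested in vitro. Percent fraction unbound was determined in each matrix (undiluted Fu). The brain:blood partition ratio (Kbb) was derived as an in vitro predictor of CNS penetration. Runs were in triplicate, and values are reported as mean ± SD.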

[4] = Fraction unbound in Wistar Han rat brain at 5 uM incubated for 4 hrs by dialysis and LC-MS/MS method; assay type: ADME, tissue-based; summary of the method: as §1
[5] = Blood-brain partition ratio in Wistar Han rat at 5 uM incubated for 4 hrs by dialysis and LC-MS/MS method; assay type: ADME, tissue-based; conditions: in vitro; summary of the method: as §1

T1 sequence (P14416 whole entry): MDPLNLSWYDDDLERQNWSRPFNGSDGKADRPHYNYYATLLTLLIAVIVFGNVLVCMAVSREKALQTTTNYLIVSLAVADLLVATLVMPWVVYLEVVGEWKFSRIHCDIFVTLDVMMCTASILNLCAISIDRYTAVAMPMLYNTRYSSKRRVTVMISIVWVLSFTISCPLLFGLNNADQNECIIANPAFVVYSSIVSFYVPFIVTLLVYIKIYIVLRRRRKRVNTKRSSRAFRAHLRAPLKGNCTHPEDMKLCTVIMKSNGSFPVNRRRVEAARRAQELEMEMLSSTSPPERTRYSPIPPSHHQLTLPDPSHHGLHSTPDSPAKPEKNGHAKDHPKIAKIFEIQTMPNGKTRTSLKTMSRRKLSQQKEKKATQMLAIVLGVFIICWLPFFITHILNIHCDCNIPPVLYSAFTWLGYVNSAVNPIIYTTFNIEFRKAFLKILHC
Sequence of Adenosine receptor A2a (P29274 whole entry): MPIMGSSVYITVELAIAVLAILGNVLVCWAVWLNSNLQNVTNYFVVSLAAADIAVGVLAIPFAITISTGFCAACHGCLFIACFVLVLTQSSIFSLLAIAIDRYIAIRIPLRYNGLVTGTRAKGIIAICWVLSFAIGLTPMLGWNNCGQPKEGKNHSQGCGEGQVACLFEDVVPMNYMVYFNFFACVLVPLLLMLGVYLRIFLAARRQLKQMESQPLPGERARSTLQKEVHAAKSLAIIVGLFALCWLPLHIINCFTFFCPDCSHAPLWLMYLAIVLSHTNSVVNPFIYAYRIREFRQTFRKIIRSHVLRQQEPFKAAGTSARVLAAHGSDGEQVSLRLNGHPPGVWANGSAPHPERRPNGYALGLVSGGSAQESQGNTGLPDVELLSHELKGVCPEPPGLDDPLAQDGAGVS

SMILES	IC50 (Adenosine receptor A2a; read-out: IC50)	IC50 (Adenosine receptor A2a; read-out: pIC50 (converted))	EC50 (D(2) dopamine receptor [1])	Emax (D(2) dopamine receptor [2])	pEC50 (D(2) dopamine receptor [1])	fraction unbound at 4 h, 5 µM [3]	fraction unbound at 4 h, 5 µM [4]	Kbb [5]
Nc1nc(NC2CCN(CCc3cccc4c3CC(=O)N4)CC2)nc2nc(-c3ccco3)nn12	1510 nM	1510 nM	> 100000 nM		< 4			
Nc1nc(N2CCCN(CCc3cccc4c3CC(=O)N4)CC2)nc2nc(-c3ccco3)nn12.O=C(O)C(F)(F)F	1480 nM	1480 nM	> 100000 nM		< 4			
CCCN(CCCNC(=O)CCCCCCCCCCCNC(=O)CCCOc1ccc(CCNc2nc(N)n3nc(-c4ccco4)nc3n2)cc1)CCc1cccc2c1CC(=O)N2	1070 nM	1070 nM	1400 nM	38%				
O=C(O)C(F)(F)F.O=C1Cc2c(CCN3CCCNCC3)cccc2N1			> 100000 nM		< 4			
CC(C)(C)OC(=O)N1CCC(Nc2nc(N)n3nc(-c4ccco4)nc3n2)CC1	1740 nM	1740 nM						
COC(=O)CCCCCCCCCCCNC(=O)CCCOc1ccc(CCNc2nc(N)n3nc(-c4ccco4)nc3n2)cc1	437 nM	437 nM	> 100000 nM		< 4			
Nc1nc(N2CCN(CCc3cccc4c3CC(=O)N4)CC2)nc2nc(-c3ccco3)nn12	59 nM	58.9 nM	> 100000 nM		< 4	0.0605	0.0563	1.07
Nc1nc(NCCc2ccc(Oc3nc(Cl)nc(N4CCOCC4)n3)cc2)nc2nc(-c3ccco3)nn12	135 nM	135 nM	> 100000 nM		< 4			
CC(C)(C)OC(=O)N1CCN(CCc2cccc3c2CC(=O)N3)CC1			> 100000 nM		< 4			
CCCN1CCC[C@@H]2Cc3nc(N)ncc3C[C@H]21 [QUINELORANE]					7.35			
O=C1Cc2c(CCN3CCNCC3)cccc2N1			> 100000 nM		< 4			
Nc1nc(NCCc2ccc(O)cc2)nc2nc(-c3ccco3)nn12 [ZM-241385]			> 100000 nM		< 4	0.0647	0.0849	0.76
CC(C)(C)OC(=O)N1CCCN(CCc2cccc3c2CC(=O)N3)CC1			> 100000 nM		< 4			
CC(C)(C)OC(=O)NC1CCN(CCc2cccc3c2CC(=O)N3)CC1			> 100000 nM		< 4			
NC1CCN(CCc2cccc3c2CC(=O)N3)CC1			> 100000 nM		< 4			
CCCN(CCc1cccc2c1CC(=O)N2)c1nc(N)n2nc(-c3ccco3)nc2n1	32 nM	32.4 nM	> 100000 nM		< 4			

Continued by falling EC50 (D(2) dopamine receptor [1]), values first:

IC50 (Adenosine receptor A2a; read-out: IC50)	IC50 (Adenosine receptor A2a; read-out: pIC50 (converted))	EC50 (D(2) dopamine receptor [1])	Emax (D(2) dopamine receptor [2])	pEC50 (D(2) dopamine receptor [1])	fraction unbound at 4 h, 5 µM [3]	fraction unbound at 4 h, 5 µM [4]	Kbb [5]	SMILES
110 nM	110 nM	785 nM	68%					CCCN(CCCNC(=O)CCCNC(=O)CCCOc1ccc(CCNc2nc(N)n3nc(-c4ccco4)nc3n2)cc1)CCc1cccc2c1CC(=O)N2
41 nM	40.7 nM	501 nM	77%					CCCN(CCCNC(=O)CCCCCCCNC(=O)CCCOc1ccc(CCNc2nc(N)n3nc(-c4ccco4)nc3n2)cc1)CCc1cccc2c1CC(=O)N2
35 nM	35.5 nM	484 nM	79%					CCCN(CCCNC(=O)CCCC(=O)Oc1ccc(CCNc2nc(N)n3nc(-c4ccco4)nc3n2)cc1)CCc1cccc2c1CC(=O)N2
1120 nM	1120 nM	389 nM	77%					CN(CCCNc1nc(N)n2nc(-c3ccco3)nc2n1)CCc1cccc2c1CC(=O)N2
120 nM	120 nM	311 nM	65%		0.0222	0.0061	3.64	CCCN(CCCNc1nc(Oc2ccc(CCNc3nc(N)n4nc(-c5ccco5)nc4n3)cc2)nc(N2CCOCC2)n1)CCc1cccc2c1CC(=O)N2.O=CO
18 nM	18.2 nM	204 nM	95%					CCCN(CCCNC(=O)CCCOc1ccc(CCNc2nc(N)n3nc(-c4ccco4)nc3n2)cc1)CCc1cccc2c1CC(=O)N2
63 nM	63.1 nM	148 nM	88%					CCCN(CCCNC(=O)COc1ccc(CCNc2nc(N)n3nc(-c4ccco4)nc3n2)cc1)CCc1cccc2c1CC(=O)N2
> 100000 nM		114 nM	66%					CCCN(CCCNC(=O)CCCCCCCCCCCNC(=O)OC(C)(C)C)CCc1cccc2c1CC(=O)N2
912 nM	912 nM	88 nM	89%		0.198	0.153	1.29	CCCN(CCCNc1nc(N)n2nc(-c3ccco3)nc2n1)CCc1cccc2c1CC(=O)N2
1780 nM	1780 nM	38 nM	77%					CCCN(CCCCCCNc1nc(N)n2nc(-c3ccco3)nc2n1)CCc1cccc2c1CC(=O)N2
